Results reported in ChEMBL document CHEMBL2380235, “Discovery of N-{4-[(3-hydroxyphenyl)-3-methylpiperazin-1-yl]methyl-2-methylpropyl}-4-phenoxybenzamide analogues as selective kappa opioid receptor antagonists” (J Med Chem, 2013).
Activity calls are given as the source filed them. No cut-off for these calls is given here.

How the values were obtained:
Homo sapiens [1] = organism: Homo sapiens; assay: Selectivity ratio of Ke for human mu opioid receptor to Ke for human kappa opioid receptor
[2] = biological target: Mu-type opioid receptor (Homo sapiens) (UniProt P35372); conditions: CHO
[3] = biological target: Kappa-type opioid receptor (Homo sapiens) (UniProt P41145); assay: Intrinsic activity at human kappa opioid receptor expressed in CHO cells at 10 uM by [35S]GTPgammaS binding assay; type: functional, cell-based
Homo sapiens [4] = organism: Homo sapiens; assay: Selectivity ratio of Ke for human delta opioid receptor to Ke for human kappa opioid receptor
[5] = biological target: Kappa-type opioid receptor (Homo sapiens) (UniProt P41145); assay: Antagonist activity at human kappa opioid receptor expressed in CHO cells assessed as inhibition of U69,593-stimulated [35S]GTPgammaS binding; type: functional, cell-based
Procedure, shortened: (§1)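 Agonist concentration-response curves (eight concentrations, duplicate) were run with or without a single test-compound concentration. Ke = [L]/(DR−1), where [L] is the test-compound concentration and DR is the ratio of agonist EC50 with versus without compound. At least two test-compound concentrations were used, chosen to shift agonist EC50 rightward at least four-fold while keeping a clear upper asymptote.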

[6] = biological target: Delta-type opioid receptor (Homo sapiens) (UniProt P41143); assay: Intrinsic activity at human delta opioid receptor expressed in CHO cells at 10 uM by [35S]GTPgammaS binding assay; type: functional, cell-based
[7] = biological target: Delta-type opioid receptor (Homo sapiens) (UniProt P41143); assay: Antagonist activity at human delta opioid receptor expressed in CHO cells assessed as inhibition of DPDPE-stimulated [35S]GTPgammaS binding; type: functional, cell-based; procedure, shortened: as §1
[8] = biological target: Kappa-type opioid receptor (Homo sapiens) (UniProt P41145); assay: Antagonist activity at human kappa opioid receptor expressed in CHO cells assessed as inhibition of U69,593-stimulated [35S]GTPgammaS binding at 10 nM relative to control; type: functional, cell-based

Chain of Kappa-type opioid receptor (Homo sapiens) (P41145 whole entry): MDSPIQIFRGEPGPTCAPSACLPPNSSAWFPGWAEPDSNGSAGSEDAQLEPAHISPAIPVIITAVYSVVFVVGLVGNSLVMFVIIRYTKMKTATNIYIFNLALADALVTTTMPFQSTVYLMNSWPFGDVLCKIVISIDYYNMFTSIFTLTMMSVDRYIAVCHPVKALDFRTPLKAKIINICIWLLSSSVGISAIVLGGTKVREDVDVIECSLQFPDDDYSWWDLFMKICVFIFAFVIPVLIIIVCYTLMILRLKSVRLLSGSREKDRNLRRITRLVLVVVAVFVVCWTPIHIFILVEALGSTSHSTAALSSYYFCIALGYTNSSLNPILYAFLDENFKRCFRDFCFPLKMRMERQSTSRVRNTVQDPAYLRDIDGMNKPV
Chain of Delta-type opioid receptor (Homo sapiens) (P41143 whole entry): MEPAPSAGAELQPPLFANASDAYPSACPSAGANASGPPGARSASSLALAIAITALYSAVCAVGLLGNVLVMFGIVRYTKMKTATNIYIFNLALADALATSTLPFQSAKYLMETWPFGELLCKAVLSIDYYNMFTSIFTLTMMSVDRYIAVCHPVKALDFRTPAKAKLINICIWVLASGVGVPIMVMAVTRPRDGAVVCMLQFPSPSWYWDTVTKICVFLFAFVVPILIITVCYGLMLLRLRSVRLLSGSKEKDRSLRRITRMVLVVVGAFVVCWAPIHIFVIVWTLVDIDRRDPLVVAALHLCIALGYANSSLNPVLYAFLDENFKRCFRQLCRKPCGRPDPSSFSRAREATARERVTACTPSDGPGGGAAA
Chain of Mu-type opioid receptor (Homo sapiens) (P35372 whole entry): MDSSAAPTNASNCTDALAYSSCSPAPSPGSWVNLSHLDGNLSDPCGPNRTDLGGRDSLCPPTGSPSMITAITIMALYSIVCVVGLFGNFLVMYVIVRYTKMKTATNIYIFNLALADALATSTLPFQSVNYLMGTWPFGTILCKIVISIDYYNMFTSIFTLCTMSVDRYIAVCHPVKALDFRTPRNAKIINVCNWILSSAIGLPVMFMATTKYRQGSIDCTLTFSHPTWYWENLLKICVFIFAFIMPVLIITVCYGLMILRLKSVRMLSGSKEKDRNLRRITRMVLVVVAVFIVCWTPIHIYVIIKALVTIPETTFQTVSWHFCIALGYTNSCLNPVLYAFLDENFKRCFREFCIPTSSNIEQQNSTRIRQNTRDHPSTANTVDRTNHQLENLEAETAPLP

| Compound | Ratio Ke (Homo sapiens [1]) | Ke [2] [nM] | Activity [3] | Ratio Ke (Homo sapiens [4]) | Ke [5] [nM] | Activity [6] | Ke [7] [nM] | inhibition [8] [%] |
| --- | --- | --- | --- | --- | --- | --- | --- | --- |
| CC(C)[C@@H](CN1CCN(c2cccc(O)c2)[C@@H](C)C1)NC(=O)c1ccc(Oc2ccccc2)cc1 | 60 | 51 | inactive | 671 | 0.85 | inactive | 570 | > 60 |
| CC(C)[C@@H](CN1CCN(c2cccc(O)c2)[C@@H](C)C1)NC(=O)c1ccc(-c2ccccc2)cc1 | 4.7 |  | inactive | 137 | 1.87 | inactive |  | > 60 |
| CCCCc1ccc(C(=O)N[C@H](CN2CCN(c3cccc(O)c3)[C@@H](C)C2)C(C)C)cc1 | 7.5 |  | inactive | 83 | 2.8 | inactive |  | > 60 |
